Legend:
Mus musculus [1] = test: Gastrointestinal (GI) motility was assessed by colonic bead expulsion after subcutaneous administration in mice; type: functional; conditions: sc
[2] = target: Delta-type opioid receptor (Mus musculus, UniProt P32300); test: In vitro agonistic activity against opioid receptor delta of mouse vas deferens; type: functional, tissue-based
How it was run: (§1)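 Field stimulation with supramaximal-voltage bipolar rectangular pulses of male guinea-pig ileum myenteric plexus longitudinal muscle and of mouse vas deferens. Inhibition of the electrically evoked twitch; IC50 values as mean ± SEM.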

Mu-type opioid receptor [3] = target: Mu-type opioid receptor (Cavia porcellus, UniProt P97266); test: In vitro agonistic activity against opioid receptor mu of guinea pig ileum; type: functional, tissue-based; how it was run: as §1
Sequence of Mu-type opioid receptor (Cavia porcellus, UniProt P97266) (P97266 whole entry): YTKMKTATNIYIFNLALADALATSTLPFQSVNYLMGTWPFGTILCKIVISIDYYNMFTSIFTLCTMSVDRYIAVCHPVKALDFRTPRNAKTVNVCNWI

[4] = target: Delta-type opioid receptor (Rattus norvegicus, UniProt P33533); test: Inhibition of [3H][Ile5,6]deltorphin II binding to opioid receptor delta from rat brain membranes; type: cell membranes, Membrane
Sequence of Delta-type opioid receptor (Rattus norvegicus, UniProt P33533) (P33533 whole entry): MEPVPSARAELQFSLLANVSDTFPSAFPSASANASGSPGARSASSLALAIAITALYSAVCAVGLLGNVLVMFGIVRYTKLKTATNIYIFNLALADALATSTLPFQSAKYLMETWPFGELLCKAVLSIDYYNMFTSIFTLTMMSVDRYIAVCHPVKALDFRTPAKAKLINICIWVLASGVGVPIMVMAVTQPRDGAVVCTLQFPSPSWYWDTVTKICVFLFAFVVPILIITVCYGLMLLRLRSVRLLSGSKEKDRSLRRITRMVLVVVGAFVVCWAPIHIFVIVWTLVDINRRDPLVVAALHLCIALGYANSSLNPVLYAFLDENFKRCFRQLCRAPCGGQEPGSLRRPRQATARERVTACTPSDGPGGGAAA
How it was run: (§2)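 Sprague-Dawley rat brain membranes (0.3-0.5 mg protein) in 50 mM Tris-HCl incubated with 0.5 nM [3H]DAMGO or [3H][Ile5,6]deltorphin II, 45 min at 35 °C. GF/C filtration, ice-cold Tris-HCl washes; nonspecific binding with 10 µM naloxone. Duplicates, 3-4 independent experiments; Ki as mean ± SEM.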

Mus musculus [5] = test: Antinociceptive potencie was assessed after subcutaneous administration of compound by hotplate test (HP) in mice; type: functional
How it was run: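 Male CD-1 mice (20-25 g), compound in sterile Ringer's solution given sc, 10 animals per dose. Paw licking or jumping on 55 °C hot-plate; pre-drug control latency (non-responders within 3 s excluded), 12 s cutoff.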

[6] = target: Kappa-type opioid receptor (Cavia porcellus, UniProt P41144); test: Inhibition of [3H]U-69593 binding to opioid receptor kappa from guinea pig brain membranes
Sequence of Kappa-type opioid receptor (P41144 whole entry): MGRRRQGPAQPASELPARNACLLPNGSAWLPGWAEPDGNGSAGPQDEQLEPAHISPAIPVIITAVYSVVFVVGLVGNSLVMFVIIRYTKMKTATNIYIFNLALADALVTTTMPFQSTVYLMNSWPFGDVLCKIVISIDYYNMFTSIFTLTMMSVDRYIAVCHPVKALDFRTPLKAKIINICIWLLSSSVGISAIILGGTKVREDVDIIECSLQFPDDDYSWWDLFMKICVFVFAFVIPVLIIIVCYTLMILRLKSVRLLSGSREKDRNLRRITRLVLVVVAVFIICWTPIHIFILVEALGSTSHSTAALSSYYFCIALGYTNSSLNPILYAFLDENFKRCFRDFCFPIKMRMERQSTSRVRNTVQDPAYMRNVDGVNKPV

[7] = Ratio of binding affinities for opioid receptors kappa and mu
How it was run: (§3)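 Ratios of Ki values from competition binding. Rat brain membranes were used with 0.5 nM [3H]DAMGO (mu) or [3H][Ile5,6]deltorphin II (delta), 45 min at 35 °C. Guinea pig brain membranes were used with 1 nM [3H]U69,593 (kappa), 30 min at 30 °C. Nonspecific binding was defined with 10 µM naloxone.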

Mu-type opioid receptor [8] = target: Mu-type opioid receptor (Rattus norvegicus, UniProt P33535); test: Inhibition of [3H]DAMGO binding to opioid receptor mu from rat brain membranes; type: cell membranes, Membrane; how it was run: as §2
Sequence of Mu-type opioid receptor (Rattus norvegicus, UniProt P33535) (P33535 whole entry): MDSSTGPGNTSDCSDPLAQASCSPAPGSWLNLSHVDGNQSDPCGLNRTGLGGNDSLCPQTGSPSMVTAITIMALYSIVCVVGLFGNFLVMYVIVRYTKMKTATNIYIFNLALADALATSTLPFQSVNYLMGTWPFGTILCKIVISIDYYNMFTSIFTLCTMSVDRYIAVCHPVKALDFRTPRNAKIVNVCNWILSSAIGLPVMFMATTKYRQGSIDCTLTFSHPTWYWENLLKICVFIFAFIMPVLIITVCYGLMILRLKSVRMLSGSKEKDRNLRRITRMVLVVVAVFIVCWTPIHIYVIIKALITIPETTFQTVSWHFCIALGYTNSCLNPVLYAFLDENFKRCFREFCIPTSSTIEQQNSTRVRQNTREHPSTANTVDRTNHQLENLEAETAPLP

[9] = Relative agonistic activity against opioid receptor delta in mouse vas deferens and opioid receptor mu in guinea pig ileum; type: functional
Mus musculus [10] = species: Mus musculus; test: Ratios of colonic bead expulsion to that of antinociceptive potencie by hotplate test in mice; type: functional
[11] = target: Opioid receptors; mu & delta (Rattus norvegicus) (UniProt P33533+P33535); test: Ratio of binding affinities for opioid receptors delta and mu; type: protein assay; how it was run: as §3
Sequence of Opioid receptors; mu & delta (Rattus norvegicus) (P33533 whole entry, looked up): as the sequence (P33533 whole entry) above
Sequence of Opioid receptors; mu & delta (Rattus norvegicus) (P33535 whole entry, looked up): as the sequence (P33535 whole entry) above

Sequence of Delta-type opioid receptor (Mus musculus, UniProt P32300) (P32300 whole entry): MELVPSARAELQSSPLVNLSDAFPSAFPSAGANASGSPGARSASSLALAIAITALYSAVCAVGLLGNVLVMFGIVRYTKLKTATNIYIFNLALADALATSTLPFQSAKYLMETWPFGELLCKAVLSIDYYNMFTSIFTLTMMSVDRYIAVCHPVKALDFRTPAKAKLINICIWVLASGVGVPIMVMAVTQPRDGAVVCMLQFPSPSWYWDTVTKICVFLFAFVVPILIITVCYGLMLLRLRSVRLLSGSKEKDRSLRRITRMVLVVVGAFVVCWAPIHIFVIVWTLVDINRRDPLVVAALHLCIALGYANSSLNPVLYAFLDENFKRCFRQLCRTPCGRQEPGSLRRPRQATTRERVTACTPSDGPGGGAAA

Compound	ED50 (Mus musculus [1]) [µmol/kg]	IC50 [2] [nM]	IC50 (Mu-type opioid receptor [3]) [nM]	Ki [4] [nM]	AD50 (Mus musculus [5]) [nmol/kg]	Ki [6] [nM]	Selectivity [7]	Ki (Mu-type opioid receptor [8]) [nM]	Ratio [9]	Ratio (Mus musculus [10])	Selectivity [11]
CO[C@@]12CCC(=O)[C@@H]3Oc4c(O)ccc5c4[C@@]31CCN(C)[C@@H]2C5	0.022	30.5	2	4.8	53	–	–	–	–	–	–
CN1CC[C@]23c4c5ccc(O)c4O[C@@]2(C)C(=O)CC[C@@]3(OCc2ccccc2)[C@H]1C5	0.074	2.3	0.5	3.67	65	2.46	14	0.18	4.6	1.1	20
CN1CC[C@]23c4c5ccc(O)c4O[C@H]2C(=O)CC[C@@]3(OCc2c(Cl)cccc2Cl)[C@H]1C5	2.49	209	1000	152	1640	33.2	3.2	10.3	0.2	1.5	15
C=CCO[C@@]12CCC(=O)[C@@H]3Oc4c(O)ccc5c4[C@@]31CCN(C)[C@@H]2C5	0.037	63	17.6	36	35	33.8	55	0.61	3.6	1.1	59
CN1CC[C@]23c4c5ccc(O)c4O[C@H]2[C@@H](O)C=C[C@H]3[C@H]1C5 [MORPHINE]	7.62	–	–	–	6690	–	–	–	–	–	–
CN1CC[C@]23c4c5ccc(O)c4O[C@H]2C(=O)CC[C@@]3(OCc2cccc3ccccc23)[C@H]1C5	0.0118	0.8	0.9	2.92	14.4	0.92	5.1	0.18	0.9	0.8	16
CN1CC[C@]23c4c5ccc(O)c4O[C@H]2C(=O)CC[C@@]3(OCc2ccccc2)[C@H]1C5	0.027	1.5	0.9	2.14	9.6	1.18	10	0.12	1.7	2.8	18
CO[C@@]12CCC(=O)[C@]3(C)Oc4c(O)ccc5c4[C@@]31CCN(C)[C@@H]2C5	–	24.4	6.1	13.3	280	25.2	168	0.15	4	–	89
CCO[C@@]12CCC(=O)[C@]3(C)Oc4c(O)ccc5c4[C@@]31CCN(CCc1ccccc1)[C@@H]2C5	0.121	9.7	1.9	3.14	109	83.2	520	0.16	5.1	1.1	20
